Measured values published in ChEMBL document CHEMBL1155099, “Natural products in parallel synthesis: triazole libraries of nonactic acid” (2008).
Activity calls are given as the source filed them.

What was measured:
Type in all cases: functional, organism-based
Bacillus subtilis = assay: Antibacterial activity against Bacillus subtilis at 1 mM by almar blue dye reduction assay
Outline: (§1)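 Single-point primary screen at 1 mM using Alamar Blue dye reduction as the growth read-out.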

Escherichia coli = assay: Antibacterial activity against Escherichia coli at 1 mM by almar blue dye reduction assay; outline: as §1
Bacillus anthracis = assay: Antibacterial activity against Bacillus anthracis at 1mM by almar blue dye reduction assay
Saccharomyces cerevisiae = assay: Antifungal activity against Saccharomyces cerevisiae at 1 mM by almar blue dye reduction assay; outline: as §1
Candida albicans = assay: Antifungal activity against Candida albicans at 1 mM by almar blue dye reduction assay; outline: as §1
Bacillus cereus = assay: Antibacterial activity against Bacillus cereus at 1 mM by almar blue dye reduction assay; outline: as §1
Cryptococcus neoformans = assay: Antifungal activity against Cryptococcus neoformans at 1 mM by almar blue dye reduction assay; outline: as §1
Staphylococcus aureus = assay: Antibacterial activity against Staphylococcus aureus at 1 mM by almar blue dye reduction assay; outline: as §1
Pseudomonas aeruginosa = assay: Antibacterial activity against Pseudomonas aeruginosa at 1 mM by almar blue dye reduction assay; outline: as §1

Measured: Activity

CCN(CC)C(=O)[C@H](C)[C@H]1CC[C@@H](C[C@@H](C)n2cc(C#Cc3ccccn3)nn2)O1
inactive: all assays above

CC(C)NC(=O)[C@H](C)[C@H]1CCC(C[C@@H](C)n2cc(C#Cc3ccccc3[N+](=O)[O-])nn2)O1 (single isomer, unassigned)
inactive: all assays above

CCN(CC)C(=O)[C@H](C)[C@H]1CC[C@@H](C[C@@H](C)n2cc(C#Cc3cccc4ccccc34)nn2)O1
inactive: all assays above

C[C@H](C[C@@H]1CC[C@H]([C@@H](C)C(=O)N2CCN(CC3CCCO3)CC2)O1)n1cc(C#CCN2CCN(c3ccccc3)CC2)nn1 (some centres not stated)
inactive: all assays above

C[C@H](C[C@@H]1CC[C@H]([C@@H](C)C(=O)N(C)Cc2ccccc2)O1)n1cc(C#Cc2ccc(Oc3ccccc3)cc2)nn1
inactive: all assays above

C[C@H](C[C@@H]1CC[C@H]([C@@H](C)C(=O)N2CCN(CC3CCCO3)CC2)O1)n1cc(C#Cc2ccccn2)nn1 (some centres not stated)
inactive: all assays above

C[C@H](C[C@@H]1CC[C@H]([C@@H](C)C(=O)N2CCN(CC3CCCO3)CC2)O1)n1cc(C#CCOc2ccc(Br)cc2)nn1 (some centres not stated)
inactive: all assays above

C[C@H](C[C@@H]1CC[C@H]([C@@H](C)C(=O)N2CCCC2)O1)n1cc(C#CC2=CCCCC2)nn1
inactive: all assays above

Cc1cccc(NC(=O)OCC#Cc2cn([C@H](C)CC3CCC([C@@H](C)C(=O)N4CCCC4)O3)nn2)c1 (single isomer, unassigned)
inactive: all assays above

COc1ccc(C#Cc2cn([C@H](C)C[C@@H]3CC[C@H]([C@@H](C)C(=O)N4CCN(CC5CCCO5)CC4)O3)nn2)cc1 (some centres not stated)
inactive: all assays above

C[C@H](C[C@@H]1CC[C@H]([C@@H](C)C(=O)N2CCCC2)O1)n1cc(C#CCOc2ccc(C(F)(F)F)cc2)nn1
inactive: all assays above

CC(C)NC(=O)[C@H](C)[C@H]1CC[C@@H](C[C@@H](C)n2cc(C#CCOc3cccc(-c4ccccc4)c3)nn2)O1
inactive: all assays above

C[C@H](C[C@@H]1CC[C@H]([C@@H](C)C(=O)N(C)Cc2ccccc2)O1)n1cc(C#CCOc2ccc(Br)cc2)nn1
inactive: all assays above
